Experimental data: article PMC3206492 (Journal of the American Chemical Society, 2011)

System: PBP1b
Assay: In vitro PBP1b transglycosylase assay
Assay type: biochemical, Escherichia coli
Details: peptide up to 200 μM
How it was run: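 E. coli PBP1b glycan polymerization with heptaprenyl lipid II substrate at 4 μM, run with and without test peptide. Peptidoglycan formation was monitored, and IC50 is the peptide concentration giving half-maximal inhibition of PBP1b activity.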

Row | Substance | inhibition of lipid II polymerization at concentrations up to 200 μM
1 | lactocin S | did not demonstrate any inhibitory activity
2 | epilancin 15X | did not demonstrate any inhibitory activity
3 | sublancin | did not inhibit
